Assay results published in ChEMBL document CHEMBL1148203, “Briarane diterpenes from two species of octocorals, Ellisella sp. and Pteroeides sp” (J Nat Prod, 2004).
Activity calls are given as the source filed them. No cut-off for these calls is given here.

Experiments:
Type in all cases: functional, cell-based
NBT2 = assay: Induction of multinuclei formation in rat NBT2 cells assessed as inhibition of cytokinesis at 0.5 to 2 ug/mL after 72 hrs
Procedure, shortened: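 Rat bladder epithelial NBT-II cells in modified Eagle's medium with 10% heat-inactivated FBS, streptomycin, amphotericin B and glutamic acid; exposed to graded briarane concentrations at 37 °C for 72 h; multinucleation scored by microscopy at 48 and 72 h.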

KB-C2 = assay: Reversal of multidrug resistance in human KB-C2 cells after 72 hrs by MTT assay
Procedure, shortened: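 KB-C2 MDR line (selected from KB-3-1, kept in 2 µg/mL colchicine), RPMI 1640 with 10% newborn calf serum; 10 000 cells/well, 24 h preincubation at 37 °C, 5% CO2; colchicine plus sample added for 48 h; MTT 3 h, formazan in DMSO, absorbance 540 nm gives % growth inhibition; cytotoxicity checked in parental KB-3-1.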

KB-CV60 = assay: Reversal of multidrug resistance in human KB-CV60 cells after 72 hrs by MTT assay
Procedure, shortened: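 KB-CV60 MDR line (selected from KB-3-1, kept in 1 µg/mL cepharanthine and 60 ng/mL vincristine), RPMI 1640 with 10% newborn calf serum; 10 000 cells/well, 24 h preincubation at 37 °C, 5% CO2; anticancer agent plus sample for 48 h; MTT 3 h, formazan in DMSO, A540 gives % growth inhibition.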

| Compound | Activity (NBT2) | Activity (KB-C2) | Activity (KB-CV60) |
| --- | --- | --- | --- |
| C=C1/C=C\[C@@H](OC(C)=O)[C@@]2(C)C=C[C@@H](OC(C)=O)[C@](O)(COC(C)=O)[C@@H]2[C@H](OC(C)=O)[C@]2(O)[C@@H](C)C(=O)O[C@H]2[C@H]1Cl | Active |  |  |
| C=C1[C@H](Cl)[C@@H]2OC(=O)[C@H](C)[C@]23O[C@@]1(O)C[C@H](OC(C)=O)[C@]1(C)[C@H]([C@@H](C)[C@H](OC(=O)c2ccccc2)C[C@@H]1OC(C)=O)[C@@H]3OC(C)=O |  | Active | Active |
| C=C1/C=C/[C@H](OC(C)=O)[C@@]2(C)[C@@H](OC(C)=O)C[C@H]3O[C@@]3(C)[C@@H]2[C@H](OC(C)=O)[C@]2(O)[C@@H](C)C(=O)O[C@H]2[C@H]1Cl |  | inactive | inactive |
| CCC(=O)O[C@@H]1C[C@H](OC(C)=O)[C@]2(C)[C@H](OC(C)=O)/C=C\C(CCl)=C/[C@@H]3OC(=O)[C@H](C)[C@@]3(O)[C@@H](OC(C)=O)[C@H]2[C@]1(C)O |  | inactive | inactive |
| CC(=O)OCC1=C/[C@@H]2OC(=O)[C@H](C)[C@@]2(O)[C@@H](OC(C)=O)[C@H]2[C@]3(C)O[C@@H]3C[C@H](OC(C)=O)[C@]2(C)[C@@H](OC(C)=O)\C=C\1 |  | inactive | inactive |
| C=C1CC[C@@H](OC(C)=O)[C@@]2(C)[C@@H](OC(C)=O)CC[C@@]3(CO3)[C@@H]2[C@H](OC(C)=O)[C@]2(O)[C@@H](C)C(=O)O[C@H]2[C@H]1Cl | Active |  |  |
